What all share (assay type): functional
In assay [1] the test system is SW-620. As to the kind of experiment: Cytotoxicity against human SW620 cells after 48 hrs by SRB assay. The conditions noted are these: SW-620, 48 h. In outline:
(§1)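 Five-dose run from the sixty-line panel, at 10−4, 10−5, 10−6, 10−7 and 10−8 M. SRB-stain OD is read just before compound addition, after 48 hrs of exposure, and in vehicle controls, giving percentage growth; negative growth indicates cytotoxicity. GI50 is the concentration giving 50% reduction in net protein increase versus control cells. LC50 is the concentration lethal to 50% of cells.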

Assay [2] concerns SK-MEL-2. The assay can be described thus: Cytotoxicity against human SK-MEL-2 cells after 48 hrs by SRB assay. The settings on record: SK-MEL-2, 48 h. The method in brief:
as §1
For orientation: The SRB assay estimates cell density from bound dye.

Assay [3] has as its system TK-10. As to the kind of experiment: Cytotoxicity against human TK10 cells after 48 hrs by SRB assay. The settings on record: TK-10, 48 h. In outline:
as §1

For assay [4], the system named is IGROV-1. The assay can be described thus: Cytotoxicity against human IGROV1 cells after 48 hrs by SRB assay. The conditions noted are these: IGROV-1, 48 h. In outline: as §1
The test system of assay [5] is T47D. The assay can be described thus: Cytotoxicity against human T47D cells after 48 hrs by SRB assay. In outline: as §1
The test system of assay [6] is TK-10. As to the kind of experiment: Cytotoxicity against human TK10 cells assessed as growth inhibition at 10 uM after 48 hrs by SRB assay. The conditions noted are these: TK-10, 48 h, read-out: GI. The method in brief: (§2)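 Single-dose screen at 10µM across the sixty-cell-line panel. Percentage growth is derived from SRB-stain OD taken just before compound exposure, after 48 hrs exposure, and in vehicle-treated controls. Negative values indicate cytotoxicity.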

Assay [7] has as its system SK-OV-3. The assay can be described thus: Cytotoxicity against human SKOV3 cells after 48 hrs by SRB assay. The settings on record: SK-OV-3, 48 h. The method in brief: as §1
For assay [8], the system named is LOX IMVI. As to the kind of experiment: Cytotoxicity against human LOXIMVI cells after 48 hrs by SRB assay. The method in brief: as §1
Assay [9] has as its system K562. The assay can be described thus: Cytotoxicity against human K562 cells after 48 hrs by SRB assay. The conditions noted are these: K562, 48 h, read-out: LC50 (the source's name). In outline: as §1
Assay [10] deals with HCT-116. As to the kind of experiment: Cytotoxicity against human HCT116 cells after 48 hrs by SRB assay. The conditions noted are these: HCT-116, 48 h. In outline:
as §1

In assay [11] the test system is MCF7. The assay can be described thus: Cytotoxicity against human MCF7 cells after 48 hrs by SRB assay. The conditions noted are these: MCF7, 48 h. In outline:
as §1

Assay [12] has as its system MDA-MB-435. As to the kind of experiment: Cytotoxicity against human MDA-MB-435 cells after 48 hrs by SRB assay. The settings on record: MDA-MB-435, 48 h. The method in brief: as §1
Assay [13] in a line: Cytotoxicity against human OVCAR5 cells assessed as growth inhibition at 10 uM after 48 hrs by SRB assay. The conditions noted are these: OVCAR-5, 48 h, read-out: GI. In outline: as §2
In assay [14] the test system is 786-0. The assay can be described thus: Cytotoxicity against human 786-0 cells after 48 hrs by SRB assay. The settings on record: 786-0, 48 h. The method in brief: as §1
For assay [15], the system named is SNB-19. The assay can be described thus: Cytotoxicity against human SNB19 cells after 48 hrs by SRB assay. The settings on record: SNB-19, 48 h. In outline:
as §1

The nature of assay [16]: Cytotoxicity against human NCI-ADR-RES cells after 48 hrs by SRB assay. The method in brief: as §1
The subject of assay [17] is OVCAR-8. As to the kind of experiment: Cytotoxicity against human OVCAR8 cells after 48 hrs by SRB assay. The settings on record: OVCAR-8, 48 h. The method in brief:
as §1

Assay [18] relates to A498. The assay can be described thus: Cytotoxicity against human A498 cells after 48 hrs by SRB assay. The conditions noted are these: A498, 48 h. The method in brief: as §1
Assay [19] in a line: Cytotoxicity against human UACC257 cells after 48 hrs by SRB assay. The conditions noted are these: UACC-257, 48 h. The method in brief:
as §1

The subject of assay [20] is NCI-H226. As to the kind of experiment: Cytotoxicity against human NCI-H226 cells assessed as growth inhibition at 10 uM after 48 hrs by SRB assay. The settings on record: NCI-H226, 48 h, read-out: GI. In outline: as §2
The test system of assay [21] is SF-295. The assay can be described thus: Cytotoxicity against human SF295 cells after 48 hrs by SRB assay. The conditions noted are these: SF-295, 48 h. The method in brief: as §1
The subject of assay [22] is HOP-62. As to the kind of experiment: Cytotoxicity against human HOP62 cells after 48 hrs by SRB assay. The settings on record: HOP-62, 48 h. The method in brief:
as §1

In assay [23] the test system is UACC-62. The assay can be described thus: Cytotoxicity against human UACC62 cells after 48 hrs by SRB assay. The settings on record: UACC-62, 48 h. In outline: as §1
Assay [24] deals with NCI-H23. As to the kind of experiment: Cytotoxicity against human NCI-H23 cells after 48 hrs by SRB assay. The conditions noted are these: NCI-H23, 48 h. The method in brief:
as §1

Assay [25] deals with MDA-MB-468. As to the kind of experiment: Cytotoxicity against human MDA-MB-468 cells after 48 hrs by SRB assay. The settings on record: MDA-MB-468, 48 h. The method in brief:
as §1

Assay [26] relates to NCI-H460. The assay can be described thus: Cytotoxicity against human NCI-H460 cells after 48 hrs by SRB assay. The settings on record: NCI-H460, 48 h. In outline:
as §1

The test system of assay [27] is SN12C. As to the kind of experiment: Cytotoxicity against human SN12C cells after 48 hrs by SRB assay. The method in brief: as §1
Assay [28] can be described thus: Cytotoxicity against human OVCAR5 cells after 48 hrs by SRB assay. The settings on record: OVCAR-5, 48 h. The method in brief: as §1
The test system of assay [29] is RXF 393. The assay can be described thus: Cytotoxicity against human RXF393 cells after 48 hrs by SRB assay. The settings on record: RXF 393, 48 h. In outline:
as §1

Assay [30] relates to COLO 205. The assay can be described thus: Cytotoxicity against human COLO205 cells after 48 hrs by SRB assay. The settings on record: COLO 205, 48 h. The method in brief:
as §1

Assay [31] has as its system SR. As to the kind of experiment: Cytotoxicity against human SR cells after 48 hrs by SRB assay. In outline:
as §1

Assay [32] relates to NCI-H226. The assay can be described thus: Cytotoxicity against human NCI-H226 cells after 48 hrs by SRB assay. The settings on record: NCI-H226, 48 h. In outline:
as §1

The subject of assay [33] is MDA-MB-231. As to the kind of experiment: Cytotoxicity against human MDA-MB-231 cells after 48 hrs by SRB assay. The conditions noted are these: MDA-MB-231, 48 h. In outline: as §1
In assay [34] the test system is MDA-MB-468. The assay can be described thus: Cytotoxicity against human MDA-MB-468 cells assessed as growth inhibition at 10 uM after 48 hrs by SRB assay. The settings on record: MDA-MB-468, 48 h, read-out: GI. In outline:
as §2

Assay [35] deals with A498. The assay can be described thus: Cytotoxicity against human A498 cells assessed as growth inhibition at 10 uM after 48 hrs by SRB assay. The settings on record: A498, 48 h, read-out: GI. In outline:
as §2

Assay [36] deals with BT-549. The assay can be described thus: Cytotoxicity against human BT549 cells after 48 hrs by SRB assay. The conditions noted are these: BT-549, 48 h. In outline:
as §1

Assay [37] deals with SK-MEL-5. As to the kind of experiment: Cytotoxicity against human SK-MEL-5 cells after 48 hrs by SRB assay. The conditions noted are these: SK-MEL-5, 48 h. In outline:
as §1

Where [38] appears, read: read-out: LC50 (the source's name).

The GI50 is the concentration giving 50% growth inhibition. For orientation: LC50 means the concentration that kills 50% of the test population. For `CN1C(=O)C(=Cc2cn(Cc3ccc(Cl)cc3)c3ccccc23)C(=O)N(C)C1=O`, the GI50 in assay [1] was > 100 µM; in assay [2], 2.84 µM; in [3] it was 0.18 µM; in assay [4] it was 2.88 µM; in assay [5], 3.53 µM; in assay [7] it was 6.08 µM. Moreover, the GI50 in assay [8] is 17.3 µM; in assay [10], 4.47 µM; in assay [11] it was > 100 µM; in [12], > 100 µM; in [14], 6.9 µM; in assay [15] it was 18.3 µM. In addition, the concentration for 50% growth inhibition (GI50) in assay [16] came to 16.3 µM; in assay [17] it was 21.3 µM; in [18] it was 0.04 µM; in assay [19], 2.01 µM; in assay [21] it was 1.21 µM; in [22], 10.7 µM. Further, the concentration for 50% growth inhibition (GI50) in assay [23] amounted to 2.06 µM; in assay [24], 10.2 µM; in [25] it was 0.06 µM; in assay [26], 0.4 µM; in assay [27], 92.1 µM; in [28], 0.16 µM. Moreover, the 50% growth inhibitory concentration (GI50) in assay [29] is 12.5 µM; in assay [30], 2.78 µM; in assay [31] it was 70.3 µM; in assay [32], 1.26 µM; in [33], 12.2 µM; in [36], 12.5 µM. Besides, the GI50 in assay [37] was > 100 µM. In addition, the CC50 is > 100 µM in assay [1] (setting [38]); 50.4 µM in [3] (setting [38]); > 100 µM in assay [4] (setting [38]); > 100 µM in assay [8] (setting [38]); > 100 µM in assay [9]; > 100 µM in assay [16] (setting [38]). Moreover, the CC50 in [17] (setting [38]), in assay [19] (setting [38]), in assay [22] (setting [38]), in assay [26] (setting [38]), in [27] (setting [38]) and in assay [28] (setting [38]) was > 100 µM in each case. Also, the CC50 was 29.5 µM in [30] (setting [38]), > 100 µM in assay [32] (setting [38]), > 100 µM in [33] (setting [38]) and > 100 µM in assay [36] (setting [38]). In addition, the median lethal concentration (LC50) in assay [5], in assay [7], in [10], in [11], in [12] and in assay [14] was > 100 µM in each case. The LC50 in assay [15] is > 100 µM; in [18] it was 0.64 µM; in assay [21], > 100 µM; in [23], > 100 µM; in assay [24], > 100 µM; in assay [25] it was 0.7 µM. Further, the median lethal concentration (LC50) in assay [37] is > 100 µM. For the same compound, the inhibition of growth at 10 µM is -26% in assay [6]; -23% in assay [13]; -82% in assay [20]; -71% in assay [34]; -94% in assay [35]. The LC50 (lethal concentration, 50%) in assay [29] and in assay [31] was > 100 µM each time.
In the case of `CN1C(=O)C(=Cc2cn(Cc3ccc(C#N)cc3)c3ccccc23)C(=O)N(C)C1=O`, the inhibition of growth at 10 µM in assay [6] was 62%; in assay [13], 6%; in assay [20] it was -72%; in [34] it was -71%; in assay [35], 68%.
As to `COC(=O)c1ccc(Cn2cc(C=C3C(=O)N(C)C(=O)N(C)C3=O)c3cc(C(=O)OC)ccc32)cc1`, the inhibition of growth at 10 µM in assay [6] came out at 113%; in assay [13], 98%; in assay [20] it was 88%; in [34], 99%; in [35], 105%.
As for `CN1C(=O)C(=Cc2cn(Cc3ccccc3Br)c3ccccc23)C(=O)N(C)C1=O`, the inhibition of growth at 10 µM was 105% in assay [6]; 75% in [13]; -32% in [20]; 56% in [34]; 74% in assay [35].
On the same counts, the results for `COC(=O)c1ccc2c(c1)c(C=C1C(=O)N(C)C(=O)N(C)C1=O)cn2Cc1ccc(S(=O)(=O)c2ccccc2)cc1` are 100%, 108%, 98%, 88% and 83%.
Consider `CN1C(=O)C(=Cc2cn(Cc3ccc(F)cc3)c3ccc(Cl)cc23)C(=O)N(C)C1=O`, for which the inhibition of growth at 10 µM in assay [6] was 19%; in assay [13] it was -19%; in assay [20], -79%; in assay [34] it was -70%; in [35], -95%.

These data come from ChEMBL document CHEMBL3102840, “Synthesis and anti-proliferative activity of aromatic substituted 5-((1-benzyl-1H-indol-3-yl)methylene)-1,3-dimethylpyrimidine-2,4,6(1H,3H,5H)-trione analogs against human tumor cell lines” (2014).
